Experiments:
Lipophilicity = format: physicochemical; settings: 2-octanol/water
Summary of the method: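 Shake-flask partition used 2-octanol and doubly distilled water 1:1 v/v (10 mL total) with 0.001 g test compound. The mixture was shaken overnight, left to equilibrate 1 h, and the phases separated. Compound in each phase was quantified by UV-Vis. log P was taken from the octanol/water concentration ratio.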

CT-DNA (calf thymus DNA) = assay: UV-Vis titration with CT-DNA; format: binding; settings: 298 K; for apparent binding constant Kapp with CT-DNA: UV-Vis titration, Tris-HCl pH 7.2; for standard Gibbs free energy change ΔG° of CT-DNA binding: ΔG° = -RTlnKapp
Summary of the method: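 CT-DNA stock was 1.5 mg/mL in Tris-HCl pH 7.2, made at 4 °C, with A260/A280 of 1.8–1.9; it was quantified by ε260 = 6600 M−1cm−1. 50 µL of stock was added to 1.45 mL buffer. Test compound (10−4 M stock in water) was added stepwise up to 9.09–13.29 µM, with 2 min at 298 K per step and absorbance read at 260 nm. Kapp = intercept/slope of the 1/(A−A0) versus 1/[Ligand] plot. ΔG° = −RTlnKapp at 298 K.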

[1] = molecular target: bovine serum albumin (BSA) (Bos taurus, UniProt P02769); assay: UV-Vis titration with BSA; format: binding; settings: for standard Gibbs free energy change ΔG° of BSA binding: 298 K, ΔG° = -RTlnKapp
Summary of the method: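 BSA stock was 3 mg/mL in Tris-HCl pH 7.2, made at 4 °C and quantified by ε280 = 44,300 M−1cm−1; 500 µL of stock was diluted with 1.00 mL buffer. Test compound (10−4 M stock in water) was added stepwise up to 6.83–10.18 µM, with 2 min equilibration at 298 K per step and readings at 280 nm. Kapp = intercept/slope of 1/(A−A0) versus 1/[Ligand]. ΔG° = −RTlnKapp (R 1.987 cal mol−1 K−1, T 298 K).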

[2] = DPPH free radical scavenging assay; format: biochemical; settings: standard control, compared with 3a-c
Summary of the method: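 DPPH stock was 0.1 mM in ethanol. Test compound solutions at 10, 25, 50, 100, 250, 500 and 1000 µg/mL (concentrations before mixing) were each mixed 1:1 v/v with the DPPH solution. Mixtures were vortexed 10 s and kept in the dark at room temperature for 30 min, then absorbance was read at 517 nm. Ascorbic acid was the reference antioxidant. Scavenging was calculated from absorbance by equation.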

DNA = settings: traditional intercalators, typical range; cited from earlier work

bovine serum albumin (BSA), sequence (P02769 25-607): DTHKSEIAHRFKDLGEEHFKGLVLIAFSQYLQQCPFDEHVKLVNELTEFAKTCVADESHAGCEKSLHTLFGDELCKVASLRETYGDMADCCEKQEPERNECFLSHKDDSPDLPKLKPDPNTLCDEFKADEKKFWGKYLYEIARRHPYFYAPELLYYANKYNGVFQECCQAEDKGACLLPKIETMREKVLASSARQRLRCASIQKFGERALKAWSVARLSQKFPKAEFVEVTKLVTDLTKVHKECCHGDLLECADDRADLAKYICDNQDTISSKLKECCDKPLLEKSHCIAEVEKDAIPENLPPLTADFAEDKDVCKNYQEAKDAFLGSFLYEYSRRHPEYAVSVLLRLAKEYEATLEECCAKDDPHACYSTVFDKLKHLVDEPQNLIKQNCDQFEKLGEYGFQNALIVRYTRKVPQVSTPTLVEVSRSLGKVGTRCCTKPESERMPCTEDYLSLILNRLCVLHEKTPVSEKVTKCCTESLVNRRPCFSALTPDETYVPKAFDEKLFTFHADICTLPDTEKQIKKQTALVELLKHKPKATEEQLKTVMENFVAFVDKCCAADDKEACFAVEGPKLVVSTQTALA

logP (Lipophilicity)	Kd [1] [µM]	standard Gibbs free energy change ΔG° of BSA binding [1] [kcal/mol]	Molecule	apparent binding constant Kapp with CT-DNA (CT-DNA (calf thymus DNA))	standard Gibbs free energy change ΔG° of CT-DNA binding (CT-DNA (calf thymus DNA)) [kcal/mol]	DPPH free radical scavenging activity (in words) [2]	binding constant Kb with DNA (DNA)
1.29	151	-5.21	O=C1Nc2ccccc2/C1=N/N=C/c1cccc([N+](=O)[O-])c1 [3a, (Z)−3-(((E)−3-nitrobenzylidene)hydrazineylidene)indolin-2-one]	1.01 × 10^4 M^− 1	-5.46		
2.3	136	-5.27	COc1ccccc1/C=N/N=C1\C(=O)Nc2ccccc21 [3b, (Z)−3-(((E)−2-methoxybenzylidene)hydrazineylidene)indolin-2-one]	1.17 × 10^4 M^− 1	-5.55		
			O=C1O[C@H]([C@@H](O)CO)C(O)=C1O [ascorbic acid, Ascorbic acid]			highest scavenging activity	
			CC[n+]1c(-c2ccccc2)c2cc(N)ccc2c2ccc(N)cc21 [ethidium bromide]				10^6 to 10^7 M^− 1
			[Ru(phen)DPPZ]				10^6 to 10^7 M^− 1

Source: PMC12663558 (Scientific Reports, 2025)
